Measurements reported in ChEMBL document CHEMBL3616437, “Thiazole compounds with activity against Cryptococcus gattii and Cryptococcus neoformans in vitro” (Eur J Med Chem, 2015).
In brackets after ≈: the same amount, converted by molar mass.

Assays:
[1] = system: Cryptococcus gattii species complex; assay: Antifungal activity against Cryptococcus gattii L27/01 after 48 to 72 hrs by broth microdilution method; format: functional, Cryptococcus bacillisporus
Method in brief: (§1)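 CLSI M27-A3 broth microdilution in RPMI with L-glutamine, buffered to pH 7.0 with 0.165 M MOPS. Colonies grown twice on SDA, 48 h at 35°C. Inoculum set to 70% transmittance at 530 nm, then diluted to 1-5 x10^3 cells/mL. Test agents dissolved in DMSO, serially diluted, tested at 0.1 to 62.5 µM. Plates held at 35°C for 48-72 h. MIC is the lowest concentration giving an optically clear well, read visually against drug-free growth controls.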

Cryptococcus neoformans [2] = assay: Antifungal activity against Cryptococcus neoformans ATCC 62066 after 48 to 72 hrs by broth microdilution method; format: functional
Vero = assay: Cytotoxicity against African green monkey Vero cells assessed as cell viability measured after 48 hrs by MTT assay; format: cell-based; conditions: Chlorocebus sabaeus
Method in brief: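 VERO cells in D-MEM with 5% FBS, used up to 20 passages. Seeded 1 x 10^4 cells/well, pre-incubated 24 h at 37°C. Exposed 48 h at 37°C, 5% CO2, to eight nonserial dilutions from 100 to 0.0128 µM, with 0.5% DMSO control. MTT reduction read-out, corrected for background and blank. IC50 reported as median with 95% CI. Triplicate, two independent experiments.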

Cryptococcus neoformans [3] = assay: Antifungal activity against Cryptococcus neoformans WP after 48 to 72 hrs by broth microdilution method; format: functional
Method in brief: (§2)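 CLSI M27-A3 broth microdilution. Isolates subcultured twice on SDA, 48 h at 35°C. Saline suspension adjusted to 70% transmittance at 530 nm, then diluted to 1-5 x10^3 cells/mL in RPMI with L-glutamine, 0.165 M MOPS, pH 7.0. Compounds in DMSO, tested at […]. 35°C for 48-72 h. MIC read visually as the lowest concentration giving an optically clear well.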

[4] = system: Cryptococcus gattii species complex; assay: Antifungal activity against Cryptococcus gattii LMM818 after 48 to 72 hrs by broth microdilution method; format: functional, Cryptococcus bacillisporus; method in brief: as §1
[5] = Cytotoxicity against C57BL/6 mouse peritoneal macrophages assessed as cell viability measured after 48 hrs by MTT assay; format: cell-based; conditions: C57BL/6, Peritoneal macrophage cell
Method in brief: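 Thioglycollate-elicited peritoneal macrophages from male C57BL/6 mice, 6–8 weeks old, in RPMI with 10% FBS. Seeded 1 x 10^5 cells/well, pre-incubated 24 h at 37°C. Exposed 48 h at 37°C, 5% CO2, to eight nonserial dilutions from 100 to 0.0128 µM, with 0.5% DMSO control. MTT read-out, % inhibition versus DMSO control. IC50 reported as median with 95% CI. Triplicate, two independent experiments.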

[6] = system: Cryptococcus bacillisporus; assay: Antifungal activity against Cryptococcus gattii ATCC 32608 after 48 to 72 hrs by broth microdilution method; format: functional; method in brief: as §1
[7] = system: Cryptococcus gattii species complex; assay: Antifungal activity against Cryptococcus gattii L24/01 after 48 to 72 hrs by broth microdilution method; format: functional, Cryptococcus bacillisporus; method in brief: as §1
[8] = system: Cryptococcus gattii species complex; assay: Antifungal activity against Cryptococcus gattii L28/02 after 48 to 72 hrs by broth microdilution method; format: functional, Cryptococcus bacillisporus; method in brief: as §1
Cryptococcus neoformans [9] = assay: Antifungal activity against Cryptococcus neoformans 28JF after 48 to 72 hrs by broth microdilution method; format: functional; method in brief: as §2
Cryptococcus neoformans [10] = assay: Antifungal activity against Cryptococcus neoformans 96806 after 48 to 72 hrs by broth microdilution method; format: functional; method in brief: as §2
[11] = system: Cryptococcus gattii species complex; assay: Ratio of compound MIC for Cryptococcus gattii LMM818 in presence of fluconazole to compound MIC for Cryptococcus gattii LMM818 in absence of fluconazole by checkerboard microtiter test; format: functional, Cryptococcus bacillisporus
Method in brief: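 Checkerboard microdilution: eight two-fold dilutions of test compound (0.11 to 15.6 µM) crossed with amphotericin B (0.025 to 3.9 µM, in DMSO) or fluconazole (0.48 to 62.5 µM, in water). Inoculum per CLSI M27-A3 in RPMI-MOPS pH 7.0, 1-5 x10^3 cells/mL. Growth 48 to 72 h. Effective MIC is the combination concentration giving complete inhibition. FICs derived from MICs in combination versus alone.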

Cryptococcus neoformans [12] = assay: Antifungal activity against Cryptococcus neoformans 5396 after 48 to 72 hrs by broth microdilution method; format: functional; method in brief: as §2
[13] = system: Cryptococcus gattii species complex; assay: Antifungal activity against Cryptococcus gattii ICB181 after 48 to 72 hrs by broth microdilution method; format: functional, Cryptococcus bacillisporus; method in brief: as §1
[14] = system: Cryptococcus gattii species complex; assay: Antifungal activity against Cryptococcus gattii 547/OTTI-97-PI-10 after 48 to 72 hrs by broth microdilution method; format: functional, Cryptococcus bacillisporus; method in brief: as §1
Cryptococcus neoformans [15] = assay: Antifungal activity against Cryptococcus neoformans F10 after 48 to 72 hrs by broth microdilution method; format: functional; method in brief: as §2
[16] = system: Cryptococcus gattii species complex; assay: Antifungal activity against Cryptococcus gattii 23/10993 after 48 to 72 hrs by broth microdilution method; format: functional, Cryptococcus bacillisporus; method in brief: as §1
Cryptococcus neoformans [17] = assay: Antifungal activity against Cryptococcus neoformans VM-MCMMPI after 48 to 72 hrs by broth microdilution method; format: functional; method in brief: as §2
[18] = Selectivity index, ratio of IC50 for African green monkey Vero cells to MIC for Cryptococcus neoformans ATCC 24067; format: toxicity, cell-based
Cryptococcus neoformans [19] = assay: Antifungal activity against Cryptococcus neoformans ATCC 24067 after 48 to 72 hrs by broth microdilution method; format: functional; method in brief: as §2
[20] = system: Cryptococcus gattii species complex; assay: Antifungal activity against Cryptococcus gattii 1913ER after 48 to 72 hrs by broth microdilution method; format: functional, Cryptococcus bacillisporus; method in brief: as §1
[21] = Selectivity index, ratio of IC50 for C57BL/6 mouse peritoneal macrophages to MIC for Cryptococcus neoformans ATCC 24067
Method in brief: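 SI = IC50/MIC. Thioglycollate-elicited peritoneal macrophages from C57BL/6 mice are seeded at 1 x 10^5/well. They are exposed for 48 h at 37°C to eight concentrations from 100 to 0.0128 µM. Viability read by MTT versus 0.5% DMSO control, triplicate in two experiments.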

[22] = system: Cryptococcus gattii species complex; assay: Antifungal activity against Cryptococcus gattii 196L/03 after 48 to 72 hrs by broth microdilution method; format: functional, Cryptococcus bacillisporus; method in brief: as §1
Cryptococcus neoformans [23] = assay: Antifungal activity against Cryptococcus neoformans CN31 after 48 to 72 hrs by broth microdilution method; format: functional; method in brief: as §2
[24] = system: Cryptococcus gattii species complex; assay: Antifungal activity against Cryptococcus gattii 135L/03 after 48 to 72 hrs by broth microdilution method; format: functional, Cryptococcus bacillisporus; method in brief: as §1
Cryptococcus neoformans [25] = assay: Antifungal activity against Cryptococcus neoformans LMM820 after 48 to 72 hrs by broth microdilution method; format: functional; method in brief: as §2
Cryptococcus neoformans [26] = assay: Antifungal activity against Cryptococcus neoformans ATCC 28957 after 48 to 72 hrs by broth microdilution method; format: functional; method in brief: as §2
Cryptococcus neoformans [27] = assay: Antifungal activity against Cryptococcus neoformans 27JF after 48 to 72 hrs by broth microdilution method; format: functional; method in brief: as §2

Q: With `COc1ccc(-c2csc(N/N=C(\C)CCO)n2)cc1` as the compound, how does the MFC [1] read?
A: 1.9 µM (≈ 0.554 µg/mL)

Q: What about the MIC [1] of the same compound?
A: 0.8 µM (≈ 0.233 µg/mL)

Q: What about the MFC (Cryptococcus neoformans [2]) of the same compound?
A: 15.6 µM (≈ 4.55 µg/mL)

Q: What about the MIC (Cryptococcus neoformans [2]) of the same compound?
A: 0.6 µM (≈ 0.175 µg/mL)

Q: What about the IC50 (Vero) of the same compound?
A: > 100 µM

Q: And the MFC (Cryptococcus neoformans [3])?
A: 3.9 µM (≈ 1.14 µg/mL)

Q: What about the MIC (Cryptococcus neoformans [3]) of the same compound?
A: 0.9 µM (≈ 0.262 µg/mL)

Q: And the MFC [4]?
A: 3.9 µM (≈ 1.14 µg/mL)

Q: What about the MIC [4] of the same compound?
A: 1.4 µM (≈ 0.408 µg/mL)

Q: And the IC50 [5]?
A: > 100 µM

Q: What about the MFC [6] of the same compound?
A: 3.9 µM (≈ 1.14 µg/mL)

Q: And the MIC [6]?
A: 1.4 µM (≈ 0.408 µg/mL)

Q: And the MFC [7]?
A: 3.9 µM (≈ 1.14 µg/mL)

Q: What about the MIC [7] of the same compound?
A: 1.4 µM (≈ 0.408 µg/mL)

Q: And the MFC [8]?
A: 3.9 µM (≈ 1.14 µg/mL)

Q: And the MIC [8]?
A: 1.4 µM (≈ 0.408 µg/mL)

Q: What about the MFC (Cryptococcus neoformans [9]) of the same compound?
A: 3.9 µM (≈ 1.14 µg/mL)

Q: And the MIC (Cryptococcus neoformans [9])?
A: 0.6 µM (≈ 0.175 µg/mL)

Q: What about the MFC (Cryptococcus neoformans [10]) of the same compound?
A: 3.9 µM (≈ 1.14 µg/mL)

Q: What about the MIC (Cryptococcus neoformans [10]) of the same compound?
A: 0.9 µM (≈ 0.262 µg/mL)

Q: What about the “fractional inhibitory concentration index (FICI)” value [11] of the same compound?
A: 2.32

Q: What about the MFC (Cryptococcus neoformans [12]) of the same compound?
A: 3.9 µM (≈ 1.14 µg/mL)

Q: And the MIC (Cryptococcus neoformans [12])?
A: 0.5 µM (≈ 0.146 µg/mL)

Q: And the MFC [13]?
A: 1.9 µM (≈ 0.554 µg/mL)

Q: And the MIC [13]?
A: 0.7 µM (≈ 0.204 µg/mL)

Q: And the MFC [14]?
A: 3.9 µM (≈ 1.14 µg/mL)

Q: And the MIC [14]?
A: 1.7 µM (≈ 0.495 µg/mL)

Q: And the MFC (Cryptococcus neoformans [15])?
A: 3.9 µM (≈ 1.14 µg/mL)

Q: What about the MIC (Cryptococcus neoformans [15]) of the same compound?
A: 0.7 µM (≈ 0.204 µg/mL)

Q: And the MFC [16]?
A: 3.9 µM (≈ 1.14 µg/mL)

Q: And the MIC [16]?
A: 1.4 µM (≈ 0.408 µg/mL)

Q: What about the MFC (Cryptococcus neoformans [17]) of the same compound?
A: 3.9 µM (≈ 1.14 µg/mL)

Q: What about the MIC (Cryptococcus neoformans [17]) of the same compound?
A: 0.5 µM (≈ 0.146 µg/mL)

Q: What about the selectivity ratio [18] of the same compound?
A: 111

Q: What about the MIC (Cryptococcus neoformans [19]) of the same compound?
A: 0.45 µM (≈ 0.131 µg/mL)

Q: What about the MFC [20] of the same compound?
A: 1.9 µM (≈ 0.554 µg/mL)

Q: What about the MIC [20] of the same compound?
A: 0.9 µM (≈ 0.262 µg/mL)

Q: And the Ratio [21]?
A: 222

Q: What about the MFC [22] of the same compound?
A: 3.9 µM (≈ 1.14 µg/mL)

Q: And the MIC [22]?
A: 1.4 µM (≈ 0.408 µg/mL)

Q: And the MFC (Cryptococcus neoformans [23])?
A: 7.8 µM (≈ 2.27 µg/mL)

Q: What about the MIC (Cryptococcus neoformans [23]) of the same compound?
A: 0.5 µM (≈ 0.146 µg/mL)

Q: And the MFC [24]?
A: 3.9 µM (≈ 1.14 µg/mL)

Q: What about the MIC [24] of the same compound?
A: 0.9 µM (≈ 0.262 µg/mL)

Q: What about the MFC (Cryptococcus neoformans [25]) of the same compound?
A: 3.9 µM (≈ 1.14 µg/mL)

Q: And the MIC (Cryptococcus neoformans [25])?
A: 0.5 µM (≈ 0.146 µg/mL)

Q: And the MFC (Cryptococcus neoformans [26])?
A: 3.9 µM (≈ 1.14 µg/mL)

Q: What about the MIC (Cryptococcus neoformans [26]) of the same compound?
A: 0.6 µM (≈ 0.175 µg/mL)

Q: And the MFC (Cryptococcus neoformans [27])?
A: 7.8 µM (≈ 2.27 µg/mL)

Q: And the MIC (Cryptococcus neoformans [27])?
A: 1.2 µM (≈ 0.35 µg/mL)
